Measured values of several laboratories.
ABL1 Y253F phosphorylated: Tyrosine-protein kinase ABL1, phosphorylated (ABL1, Homo sapiens, UniProt P00519, Y253F)
ABL1 phosphorylated: Tyrosine-protein kinase ABL1, phosphorylated (ABL1, Homo sapiens, UniProt P00519)
ABL1 F317L phosphorylated: Tyrosine-protein kinase ABL1, phosphorylated (ABL1, Homo sapiens, UniProt P00519, F317L)
ABL1 F317I phosphorylated: Tyrosine-protein kinase ABL1, phosphorylated (ABL1, Homo sapiens, UniProt P00519, F317I)
ABL1 F317L non-phosphorylated: Tyrosine-protein kinase ABL1, non-phosphorylated (ABL1, Homo sapiens, UniProt P00519, F317L)
ABL1 Q252H phosphorylated: Tyrosine-protein kinase ABL1, phosphorylated (ABL1, Homo sapiens, UniProt P00519, Q252H)
ABL1 F317I non-phosphorylated: Tyrosine-protein kinase ABL1, non-phosphorylated (ABL1, Homo sapiens, UniProt P00519, F317I)
ABL1 E255K: Tyrosine-protein kinase ABL1 (ABL1, Homo sapiens, UniProt P00519, E255K)
ABL1 M351T phosphorylated: Tyrosine-protein kinase ABL1, phosphorylated (ABL1, Homo sapiens, UniProt P00519, M351T)

CN(C)c1nccc(-c2cnn3ncccc23)n1
remaining binding (Tyrosine-protein kinase ABL1 (ABL1, Homo sapiens, UniProt P00519, H396P); binding; 1 µM): 89%

C=CC(=O)N1CCC(C(=O)NCC(=O)N2CCN(c3nc(-c4cnc(N)nc4C(F)F)nc(N4CCOCC4)n3)CC2)CC1
remaining binding (ABL1 Y253F phosphorylated; binding; competition with immobilised ligand; 1 µM): 90%

CN(C)c1nccc(-c2cnc3ncccn23)n1
remaining binding (Tyrosine-protein kinase ABL1 (ABL1, Homo sapiens, UniProt P00519, T315I); binding; 1 µM): 52%

COC(=O)Nc1nc2ccc(C(=O)c3ccccc3)cc2[nH]1
remaining binding (ABL1 phosphorylated; cell-free assay; competition with immobilised ligand; 10 µM): 0.9%

O=C(NCCCN1CCOCC1)c1ccc(Nc2nccc(-c3cc4ccccc4s3)n2)cc1
remaining binding (ABL1 phosphorylated; binding; competition with immobilised ligand; 1 µM): 37%

CCS(=O)(=O)c1cc2cc(C[C@](O)(CC(C)(C)c3ccc(F)cc3C(N)=O)C(F)(F)F)[nH]c2cn1
remaining binding (ABL1 F317L phosphorylated; cell-free assay; competition with immobilised ligand; 1 µM): 90%

C[C@@H](c1ccc(-n2cnc3c(N)ncnc32)cc1)N1CCc2nn(C)c(Cc3ccccc3)c2C1=O
remaining binding (ABL1 F317I phosphorylated; binding; competition with immobilised ligand; 0.1 µM): 62%

CNC(=O)Nc1ccc2c(c1)[C@@]1(CC2)OC(=O)N(CC(=O)N(Cc2ccc(F)cc2)[C@@H](C)C(F)(F)F)C1=O
remaining binding (ABL1 Y253F phosphorylated; cell-free assay; competition with immobilised ligand; 1 µM): 100%

Nc1ncc2c(n1)-c1c([nH]c3ccc(C#CC4CC4)cc13)CCCC2
remaining binding (ABL1 F317L non-phosphorylated; binding; competition with immobilised ligand; 1 µM): 63%

O=C(c1ccc(Nc2ncc(Cl)c(-c3ccc(Cl)s3)n2)cc1)N1CCC(N2CCCC2)CC1
remaining binding (Tyrosine-protein kinase ABL1, non-phosphorylated (ABL1, Homo sapiens, UniProt P00519, H396P); binding; competition with immobilised ligand; 1 µM): 0.35%

N#Cc1ccccc1CSc1nnc2c(n1)[nH]c1ccccc12
remaining binding (ABL1 phosphorylated; binding; competition with immobilised ligand; 10 µM): 94%

CNC(=O)[C@@H]1CC[C@@H](n2c(-c3ccc4cnccc4c3)nc3ccc(C(=O)NCc4cccc(C(N)=O)c4)cc32)C1
remaining binding (ABL1 Q252H phosphorylated; binding; competition with immobilised ligand; 1 µM): 100%

Cn1cc(Cl)c2c(Oc3c(F)cc(Nc4cc(Cl)nc(N)n4)cc3F)ccnc21
remaining binding (ABL1 F317I non-phosphorylated; binding; competition with immobilised ligand; 0.1 µM): 93%

N[C@@H]1CCN(c2nccc(-c3cnn4ncccc34)n2)C1
remaining binding (Tyrosine-protein kinase ABL1 (ABL1, Homo sapiens, UniProt P00519, F317I); binding; 1 µM): 100%

Cc1nc(Cc2cccc(C(F)(F)F)c2)sc1-c1ccc(C(N)=O)nc1
remaining binding (ABL1 Q252H phosphorylated; cell-free assay; competition with immobilised ligand; 1 µM): 100%

O=C(NCCCN1CCOCC1)c1ccc(Nc2ncc(Cl)c(-c3ccc(Cl)s3)n2)cc1
remaining binding (ABL1 F317I non-phosphorylated; binding; competition with immobilised ligand; 1 µM): 100%

O=C(Nc1c[nH]nc1C(=O)NC1CCNCC1)c1cc(F)cc(F)c1
remaining binding (Tyrosine-protein kinase ABL1, phosphorylated (ABL1, Homo sapiens, UniProt P00519, T315I); binding; competition with immobilised ligand; 1 µM): 98%

c1cnn2ncc(-c3ccnc(N4CCC45COC5)n3)c2c1
remaining binding (ABL1 E255K; binding; 1 µM): 63%

CCN1CCN(Cc2ccc(C(=O)Nc3ccc(C)c(Oc4ccc5c(c4)CC(=O)N5)c3)cc2C(F)(F)F)CC1
remaining binding (Tyrosine-protein kinase ABL1, non-phosphorylated (ABL1, Homo sapiens, UniProt P00519, T315I); binding; competition with immobilised ligand; 1 µM): 16%

Cc1cnc(Nc2ccc(C(=O)N3CCC(N4CCCC4)CC3)cc2)nc1-c1cc2ccccc2s1
remaining binding (ABL1 Y253F phosphorylated; binding; competition with immobilised ligand; 1 µM): 0.6%

O=C(NS(=O)(=O)c1ccc(NCC2CCOCC2)c([N+](=O)[O-])c1)c1ccc(N2CCN(Cc3ccc(C(F)(F)F)cc3-c3ccc(Cl)cc3)CC2)cc1Oc1cnc2[nH]ccc2c1
remaining binding (ABL1 M351T phosphorylated; cell-free assay; competition with immobilised ligand; 1 µM): 100%

COc1cnc(Nc2cccc(S(N)(=O)=O)c2)nc1N1CCN(c2ccccc2)C(=O)C1
remaining binding (ABL1 F317I non-phosphorylated; binding; competition with immobilised ligand; 1 µM): 89%

O=C(NCC1CCOCC1)c1n[nH]cc1NC(=O)c1c(F)cccc1F
remaining binding (ABL1 F317L non-phosphorylated; binding; competition with immobilised ligand; 1 µM): 88%

COc1ncc2cc3ccccc3nc2c1C#N
remaining binding (ABL1 F317I phosphorylated; cell-free assay; competition with immobilised ligand; 5 µM): 100%

CN1CCN(c2ccc(Nc3nccc(-c4cccc([N+](=O)[O-])c4)n3)cc2C(F)(F)F)CC1
remaining binding (ABL1 E255K; binding; 10 µM): 5.8%

Cc1cnn2ncc(-c3ccnc(N(C)C)n3)c2c1
remaining binding (Tyrosine-protein kinase ABL1 (ABL1, Homo sapiens, UniProt P00519, Y253F); binding; 1 µM): 85%

COc1cnc(Nc2cccc(S(N)(=O)=O)c2)nc1N1CCN(c2ccccc2)CC1
remaining binding (ABL1 phosphorylated; binding; competition with immobilised ligand; 1 µM): 79%

F[C@@H]1CCN(c2nccc(-c3cnn4ncccc34)n2)C1
remaining binding (Tyrosine-protein kinase ABL1 (ABL1, Homo sapiens, UniProt P00519, Q252H); binding; 1 µM): 93%

c1cncc(-c2cccc(Nc3nccc(NC4CCCCC4)n3)c2)c1
remaining binding (ABL1 M351T phosphorylated; binding; competition with immobilised ligand; 10 µM): 38%

CN(c1nccc(-c2cnn3ncccc23)n1)C1CC1
remaining binding (ABL1 phosphorylated; binding; 1 µM): 99%

O=C(O)[C@H]1[C@H](Cn2nnc3ccccc3c2=O)CC[C@@H]1C(=O)c1ccc(OCCC2CCOCC2)cc1
remaining binding (Tyrosine-protein kinase ABL1, non-phosphorylated (ABL1, Homo sapiens, UniProt P00519); cell-free assay; competition with immobilised ligand; 1 µM): 80%

C[C@H]1CCN(c2nccc(-c3cnn4ncccc34)n2)C1
remaining binding (Tyrosine-protein kinase ABL1 (ABL1, Homo sapiens, UniProt P00519, F317L); binding; 1 µM): 82%

O=C(c1ccc(Nc2ncc(Cl)c(-c3cc4ccccc4s3)n2)cc1)N1CCC(N2CCCC2)CC1
remaining binding (ABL1 F317L phosphorylated; binding; competition with immobilised ligand; 1 µM): 54%

CS(=O)(=O)NCC[C@H](NC(=O)c1cncc2c1cnn2-c1ccc(F)cc1)c1ccnc(S(C)(=O)=O)c1
remaining binding (ABL1 Y253F phosphorylated; cell-free assay; competition with immobilised ligand; 1 µM): 95%

O=C(c1ccc(Nc2nccc(-c3cc4ccccc4s3)n2)cc1)N1CCC(N2CCCC2)CC1
remaining binding (ABL1 F317I non-phosphorylated; binding; competition with immobilised ligand; 1 µM): 92%

O=C(NCc1ncc(C(F)(F)F)cc1Cl)c1ccc2c(c1)C1(CCS(=O)(=O)CC1)[C@H](C1CC1)N2S(=O)(=O)c1ccc(F)cc1
remaining binding (ABL1 phosphorylated; cell-free assay; competition with immobilised ligand; 1 µM): 71%
